From ChEMBL document CHEMBL3526138, “Excretion and metabolism of milnacipran in humans after oral administration of milnacipran hydrochloride” (Drug Metab Dispos, 2012)

Tests used:
[1] = Drug excretion in human urine treated with [14C]-labeled milnacipran hydrochloride at 100 mg, po after 12 to 24 hrs by HPLC analysis; format: ADME, organism-based; conditions: in vivo
Method in brief: (§1)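 Healthy male subjects, single oral 100 mg [14C] milnacipran hydrochloride (1 μCi/mg) after breakfast; urine pooled by interval and kept at -80°C. Urine injected directly (200 µL) onto phenyl-hexyl HPLC, 35°C, gradient ammonium acetate pH 5/methanol at 1 mL/min, with radioactivity flow detection. Metabolite excretion = net peak radioactivity (% of chromatogram, background-subtracted) × urine radioactivity excreted (% of dose); four subjects without emesis, mean.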

Plasma [2] = assay: Plasma concentration in human treated with [14C]-labeled milnacipran hydrochloride at 100 mg, po measured at 1.5 hrs by HPLC analysis; format: ADME, organism-based; conditions: in vivo
Method in brief: (§2)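 Single oral 100 mg [14C] milnacipran hydrochloride in healthy men; blood taken into chilled K3EDTA tubes, plasma spun at ≥2,500 g for 10 min at 4°C and stored at -80°C. Pooled timepoint plasma was extracted and run on phenyl-hexyl HPLC, with 0.5-min fractions counted by LSC. Peak concentration = % of chromatogram radioactivity × pool radioactivity (ng equivalent of milnacipran/mL).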

Plasma [3] = assay: Plasma concentration in human treated with [14C]-labeled milnacipran hydrochloride at 100 mg, po measured at 3 hrs by HPLC analysis; format: ADME, organism-based; conditions: in vivo; method in brief: as §2
Plasma [4] = assay: Plasma concentration in human treated with [14C]-labeled milnacipran hydrochloride at 100 mg, po measured at 4 hrs by HPLC analysis; format: ADME, organism-based; conditions: in vivo; method in brief: as §2
[5] = Drug excretion in human urine treated with [14C]-labeled milnacipran hydrochloride at 100 mg, po after 4 to 8 hrs by HPLC analysis; format: ADME, organism-based; conditions: in vivo; method in brief: as §1
[6] = Drug excretion in human urine treated with [14C]-labeled milnacipran hydrochloride at 100 mg, po after 8 to 12 hrs by HPLC analysis; format: ADME, organism-based; conditions: in vivo; method in brief: as §1
Plasma [7] = assay: Plasma concentration in human treated with [14C]-labeled milnacipran hydrochloride at 100 mg, po measured at 2 hrs by HPLC analysis; format: ADME, organism-based; conditions: in vivo; method in brief: as §2
Plasma [8] = assay: Plasma concentration in human treated with [14C]-labeled milnacipran hydrochloride at 100 mg, po measured at 6 hrs by HPLC analysis; format: ADME, organism-based; conditions: in vivo; method in brief: as §2
[9] = Drug excretion in human urine treated with [14C]-labeled milnacipran hydrochloride at 100 mg, po after 48 to 72 hrs by HPLC analysis; format: ADME, organism-based; conditions: in vivo; method in brief: as §1
[10] = Drug excretion in human urine treated with [14C]-labeled milnacipran hydrochloride at 100 mg, po after 72 to 96 hrs by HPLC analysis; format: ADME, organism-based; conditions: in vivo; method in brief: as §1
Plasma [11] = assay: Plasma concentration in human treated with [14C]-labeled milnacipran hydrochloride at 100 mg, po measured at 1 hr by HPLC analysis; format: ADME, organism-based; conditions: in vivo; method in brief: as §2
[12] = Drug excretion in human urine treated with [14C]-labeled milnacipran hydrochloride at 100 mg, po up to 4 hrs by HPLC analysis; format: ADME, organism-based; conditions: in vivo; method in brief: as §1
[13] = Drug excretion in human urine treated with [14C]-labeled milnacipran hydrochloride at 100 mg, po after 24 to 48 hrs by HPLC analysis; format: ADME, organism-based; conditions: in vivo; method in brief: as §1
[14] = Drug excretion in human urine treated with [14C]-labeled milnacipran hydrochloride at 100 mg, po after 0 to 96 hrs by HPLC analysis; format: ADME, organism-based; conditions: in vivo
Plasma [15] = assay: Plasma concentration in human treated with [14C]-labeled milnacipran hydrochloride at 100 mg, po measured at 12 hrs by HPLC analysis; format: ADME, organism-based; conditions: in vivo; method in brief: as §2
Plasma [16] = assay: Plasma concentration in human treated with [14C]-labeled milnacipran hydrochloride at 100 mg, po measured at 0.5 hrs by HPLC analysis; format: ADME, organism-based; conditions: in vivo; method in brief: as §2
[17] = Retention time in human urine treated with [14C]-labeled milnacipran hydrochloride at 100 mg, po by HPLC analysis; format: ADME, organism-based; conditions: in vivo
Method in brief: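 Urine from subjects given oral 100 mg [14C] milnacipran hydrochloride was run on a Luna phenyl-hexyl column (250 x 4.6 mm) with guard column at 35°C. Elution used a gradient of ammonium acetate pH 5/water/methanol at 1 mL/min, with in-line radioactivity flow detection and UV at 220 nm.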

[18] = Drug excretion in monkey urine at 60 mg/kg, po; format: ADME, organism-based, Macaca mulatta; set-up: dose 60 mg/kg, route oral; conditions: rhesus monkey, read-out: Drug excretion
[19] = Drug excretion in rat urine at 100 mg/kg, po; format: ADME, organism-based; set-up: dose 100 mg/kg, route oral; conditions: read-out: Drug excretion
[20] = Drug excretion in mouse urine at 100 mg/kg, po; format: ADME, organism-based; set-up: dose 100 mg/kg, route oral; conditions: read-out: Drug excretion
[21] = Tmax in human at 100 mg, po by LC-MS/MS analysis; format: ADME, organism-based; conditions: in vivo
Method in brief: (§3)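 Plasma from healthy males after single oral 100 mg [14C] milnacipran hydrochloride, sampled 0.5–120 h. Unchanged drug quantified by validated LC-MS/MS with [2H10] internal standard, C8 column isocratic formic acid/water/methanol; linear 5–2000 ng/mL, LLOQ 5 ng/mL in 25 µL plasma. Non-compartmental analysis; values below LLOQ set to zero; subjects without emesis.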

[22] = Cmax in human at 100 mg, po by LC-MS/MS analysis; format: ADME, organism-based; set-up: dose 100 mg, route oral; conditions: in vivo; method in brief: as §3
[23] = Tmax in human; format: ADME, organism-based; conditions: in vivo
[24] = Drug excretion in human urine treated with [14C]-labeled milnacipran hydrochloride at 100 mg, po up to 96 hrs by LC-SRM analysis; format: ADME, organism-based; conditions: in vivo
Method in brief: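 0–96 h urine pool analysed by chiral LC-SRM on Chirobiotic V column, ammonium formate-methanol mobile phase, 1 mL/min, column 20°C. Enantiomer proportion from peak areas corrected by urine standard ratio, multiplied by milnacipran excreted in the pool (% of dose).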

[25] = AUC (0 to infinity) in human at 100 mg, po by LC-MS/MS analysis; format: ADME, organism-based; set-up: dose 100 mg, time infinity, route oral; conditions: plasma; method in brief: as §3
[26] = Drug excretion in human urine; format: ADME; conditions: read-out: Drug excretion
[27] = Half life in human at 100 mg, po by LC-MS/MS analysis; format: ADME, organism-based; conditions: in vivo; method in brief: as §3
[28] = AUC (0 to t) in human at 100 mg, po by LC-MS/MS analysis; format: ADME, organism-based; conditions: plasma; method in brief: as §3
[29] = Half life in human plasma; format: ADME, cell-free

Row | Compound | Drug excretion [1] | Cp (Plasma [2]) | Cp (Plasma [3]) | Cp (Plasma [4]) | Drug excretion [5] | Drug excretion [6] | Cp (Plasma [7]) | Cp (Plasma [8]) | Drug excretion [9] | Drug excretion [10] | Cp (Plasma [11]) | Drug excretion [12] | Drug excretion [13] | Drug excretion [14] | Cp (Plasma [15]) | Cp (Plasma [16]) | Retention_time [17] | Drug excretion [24] | other results
1 | CCNC(=O)[C@@]1(c2ccccc2)CC1CN (some centres not stated) | 2.06% | < 7.8 ng.Eq/ml | 24.6 ng.Eq/ml | 19.63 ng.Eq/ml | 1.35% | 1.26% | < 7.8 ng.Eq/ml | 23.46 ng.Eq/ml | 0.73% | 0.06% | < 7.8 ng.Eq/ml | 0.92% | 1.36% | 7.73% | 13.67 ng.Eq/ml | < 7.8 ng.Eq/ml | 11 min | – | –
2 | CCN(CC)C(=O)C1(c2ccccc2)CC1CNC(=O)O[C@@H]1O[C@H](C(=O)O)[C@@H](O)[C@H](O)[C@H]1O (some centres not stated) | – | – | – | – | – | – | – | – | – | – | – | – | – | – | – | – | – | – | dose excreted [18]: 1.6%; dose excreted [19]: 0.1%; dose excreted [20]: 1%
3 | CCN(CC)C(=O)[C@]1(c2ccccc2)C[C@@H]1CNC(=O)O[C@@H]1O[C@H](C(=O)O)[C@@H](O)[C@H](O)[C@H]1O | 2.36% | 161.3 ng.Eq/ml | 195.72 ng.Eq/ml | 234.38 ng.Eq/ml | 5.39% | 2.36% | 190.14 ng.Eq/ml | 140.79 ng.Eq/ml | 0.19% | Below limit of detection | 101.66 ng.Eq/ml | 6.26% | 0.76% | 17.23% | 50.79 ng.Eq/ml | 26.57 ng.Eq/ml | 22 min | – | –
4 | CCN(CC)C(=O)[C@@]1(c2ccccc2)C[C@H]1CNC(=O)O[C@@H]1O[C@H](C(=O)O)[C@@H](O)[C@H](O)[C@H]1O | 0.58% | < 7.8 ng.Eq/ml | 16.42 ng.Eq/ml | 17.49 ng.Eq/ml | 0.64% | 0.37% | < 7.8 ng.Eq/ml | < 7.8 ng.Eq/ml | Below limit of detection | Below limit of detection | < 7.8 ng.Eq/ml | 0.55% | 0.28% | 2.14% | < 7.8 ng.Eq/ml | < 7.8 ng.Eq/ml | 24 min | – | –
5 | CCN(CC)C(=O)C1(c2ccccc2)CC1CN (racemic) [MILNACIPRAN] | 10.87% | 156.73 ng.Eq/ml | 208.01 ng.Eq/ml | 214.21 ng.Eq/ml | 14.42% | 7.17% | 178.93 ng.Eq/ml | 186.82 ng.Eq/ml | 1.47% | 0.3% | 83.17 ng.Eq/ml | 15.54% | 5.45% | 54.71% | 87.22 ng.Eq/ml | 33.92 ng.Eq/ml | 35 min | 54.7% | Tmax [21]: 3.5 h; Cmax [22]: 240 ng/mL; Tmax [23]: 2 h; AUC(0-inf) [25]: 2770 ng·h/mL; dose excreted [26]: 50%; half-life [27]: 8.9 h; AUC(0-t) [28]: 2340 ng·h/mL; half-life [29]: 8 h
6 | CCN(CC)C(=O)C1(c2ccccc2)CC1CN (stereo in doubt) [MILNACIPRAN] | – | – | – | – | – | – | – | – | – | – | – | – | – | – | – | – | – | 23.5% | –
7 | CCN(CC)C(=O)[C@@]1(c2ccccc2)C[C@H]1CN [LEVOMILNACIPRAN] | – | – | – | – | – | – | – | – | – | – | – | – | – | – | – | – | – | 31.2% | –
